Holding throughout (format): functional
For test [1], the system named is Mus musculus. Briefly: Effect on Serum cholesterol levels on CF1 male mice at a dose of 20 (mg/kg)/day after 16 days. In short, it runs like this: (§1)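 CF1 male mice (~25 g), drug suspended in 1% carboxymethylcellulose in water, given ip daily for 16 days; n = 6; vehicle control. Tail-vein blood on days 9 and 16, serum cholesterol by modified Liebermann–Burchard reaction; day-14 serum triglyceride by commercial kit; expressed as % control.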

Test [2] has as its system Mus musculus. Briefly: Effect on Serum cholesterol levels on CF1 male mice at a dose of 20 (mg/kg)/day after 9 days. In short, it runs like this:
as §1

The subject of test [3] is Mus musculus. Briefly: Effect on Serum triglyceride levels on CF1 male mice at a dose of 20 (mg/kg)/day after 14 days. In short, it runs like this: as §1

Each structure is given as a SMILES string.

As for `CC(=O)c1ccc(N2C(=O)c3ccccc3C2=O)cc1`, the “Serum cholesterol (% of control)” value in the test with Mus musculus [1] is recorded as 55%. Besides, the values for the Control with Mus musculus [2] and in the test with Mus musculus [3] were 83% and 66%, respectively.
The corresponding values for `O=C(O)c1ccc(N2C(=O)c3ccccc3C2=O)cc1` are 53%, 89% and 58%.
For the compound `CCc1ccc(N2C(=O)c3ccccc3C2=O)cc1`, the “Serum cholesterol (% of control)” value with Mus musculus [1] was 89%. Further, the Control in the test on Mus musculus [2] stood at 89%; with Mus musculus [3], 96%.
`CCc1cccc(N2C(=O)c3ccccc3C2=O)c1`: the “Serum cholesterol (% of control)” value in the test on Mus musculus [1] stood at 82%. Further, the Control was 89% in the test with Mus musculus [2] and 95% in the test with Mus musculus [3].
For `CC(=O)c1cccc(N2C(=O)c3ccccc3C2=O)c1`, the “Serum cholesterol (% of control)” value in the test on Mus musculus [1] worked out at 84%. For the same compound, the Control with Mus musculus [2] came to 87%; in the test with Mus musculus [3], 74%.
Turning to `O=C(O)c1cccc(N2C(=O)c3ccccc3C2=O)c1`, the “Serum cholesterol (% of control)” value with Mus musculus [1] came to 69%. The Control was 81% in the test with Mus musculus [2] and 71% in the test on Mus musculus [3].
As for `CCc1ccccc1N1C(=O)c2ccccc2C1=O`, the “Serum cholesterol (% of control)” value in the test with Mus musculus [1] is recorded as 103%. The Control in the test on Mus musculus [2] was found to be 88%; with Mus musculus [3], 92%.
With `CCOC(=O)C(C)(C)Oc1ccc(Cl)cc1` [CLOFIBRATE], in the test on Mus musculus [1], the “Serum cholesterol (% of control)” value came out at 96%. Moreover, the results for the Control in the test on Mus musculus [2] and with Mus musculus [3] were 98% and 91%, respectively.
The corresponding values for `O=C1c2ccccc2C(=O)N1c1ccccc1` [N-PHENYL-PHTHALIMIDE] are 57%, 92% and 61%.
`O=C(O)c1ccccc1N1C(=O)c2ccccc2C1=O` [N-PHTHALOYLANTHRANILIC ACID]: the “Serum cholesterol (% of control)” value in the test with Mus musculus [1] is 77%. In addition, the figures for the Control in the test on Mus musculus [2] and with Mus musculus [3] were 92% and 78%, respectively.
Take `O=C1NC(=O)c2ccccc21` [PHTHALIMIDE]: the “Serum cholesterol (% of control)” value in the test on Mus musculus [1] is given as 57%. Also, the values for the Control in the test on Mus musculus [2] and with Mus musculus [3] were 63% and 44%, respectively.
